Screens as filed in PubChem.
This is one part of a sample in which hits are shown more often than they occur.
HSF1 inh: HSF1 inhibitors in luciferase reporter cells, primary screen, cell-based, NIH3T3, luminescence. NIH3T3-HGL HSE-luciferase, MG132-induced, luminescence 8 h; hits give low values. hit rate 0.77% among 300,000. activity change, negative = inhibition, % at 7.5 µM (by protocol);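 active = more than half of replicate wells show activity change below -50%, luminescence cut by over half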;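 note: luciferase reports HSF-1 transcriptional activity via heat shock element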
L major viab: Leishmania major promastigote growth inhibition, primary screen | Leishmania major promastigotes, resazurin fluorescence viability | inhibition, % at 10 µM | hit rate 9% among 200,000 | AID 1063, 2008; in the data active = inhibition above about 50%;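 note: promastigotes grown with compound for 44 hours at 28 °C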
HSF-1 act: HSF-1 activators, primary screen, NIH3T3-HGL cells, MG132 stress, luminescence, single point. activation, % at 9 µM. hit rate 1.7% among 300,000. NIH3T3-HGL HSF-1 luciferase reporter, 8 h; 100% = twice DMSO control signal;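 active = mean replicate activation of at least 50% with a set share of replicates each reaching 50%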
T cruzi repl: inhibitors of intracellular T. cruzi growth, primary screen, luminescence, NIH3T3 host cells. hit rate 1.4% among 300,000. T. cruzi beta-gal in NIH3T3, 90 h. inhibition, % (test concentration not listed);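 active = mean inhibition across valid replicates above about 55%, limit read from the data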;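 note: signal also drops with host cell toxicity which is not excluded here; higher percent means less beta-gal luminescence so fewer parasites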
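Material: NIH/3T3 host cells with β-galactosidase reporter T. cruzi; Input: 5,000 host fibroblasts per well; Medium: DMEM, 2% fetal bovine serum; Compound: 50 nL DMSO compound solution per well; Schedule: 3 h host attachment, then at least 90 h co-culture; Detection: luminescent β-galactosidase signal after 60 min lysis.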
Hsp70 act: Hsp70 transcriptional activators, primary screen, cell-based, HeLa, Hsp70 promoter luciferase, luminescence, 10 µM; HeLa Hsp70 promoter luciferase reporter; scaled: vehicle 0, proteasome-inhibitor control 100%; activation, % at 10 µM; hit rate 0.04% among 200,000; AID 1203, 2008;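 active = activation above the mean across all tested compounds plus 3 SD, cutoff set per campaign, cut at about 5.5% in these data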
Numbers stand for hits; . = inactive; / = no result shown.

SMILES	HSF1 inh	L major viab	HSF-1 act	T cruzi repl	Hsp70 act
CC(C)COP(=O)(OCC(C)C)C(O)c1ccc(N(C)C)cc1 (stereo not given)	.	/	.	.	/
N#C/C(=C\c1cccc(O)c1)c1nc2ccccc2o1	.	/	.	.	/
O=C(Nc1ccc2c(c1)Cc1ccccc1-2)c1ccco1	.	.	56	.	.
O=c1[nH]ncc(NCCc2ccccc2)c1Cl	.	.	.	.	.
COc1ccc(S(=O)(=O)N2CCNC(=O)CC2)cc1	.	/	.	.	/
CC(C)(C)NCc1ccc(OCc2cccs2)cc1	/	99.9	/	/	.
Cc1ccccc1C(=O)NCCCNC(=O)c1cnccn1	.	/	.	.	/
CC1=C(C(=O)Nc2ccccc2)C(c2ccncc2)n2nnnc2N1 (stereo not given)	.	57	.	.	.
COc1cc(OC)c(OC)cc1/C=N/NC(=S)NCCN1CCOCC1	.	.	.	.	.
Cc1cnccc1CN(C)Cc1cn(C)nc1-c1ccc(Oc2ccccc2)cc1	.	89	.	70	.
CC(C)OC(=O)c1cc(NC(=O)c2nn(C)cc2Br)cc(C(=O)OC(C)C)c1	.	.	.	.	.
Nc1[nH]n2c(=O)c3c(nc2c1N=Nc1ccccc1)CCCC3	.	91	.	.	.
Cc1cc(C)nc(SCc2nnc(SCC(=O)Nc3c(C)cccc3C)o2)n1	.	.	.	.	.
CCN(CC)c1ccc(S(=O)(=O)N2CCCCC2)cc1NC(=O)CN1C(=O)NC2(CCCC2)C1=O	.	/	.	.	/
COc1ccccc1Oc1ccc(Oc2ccccc2OC)cc1	.	.	.	.	.
COc1cc2c(cc1OC)C(c1cccs1)N(C(=S)NC(C)C)CC2 (stereo not given)	.	.	91	.	.
Cc1cccc(OCC(=O)O/N=C(\N)c2ccccn2)c1C	.	.	.	.	.
Cn1c(CCN2CCCCC2)nc2cc(NS(=O)(=O)c3ccc(Cl)cc3)ccc21	.	/	62	.	/
O=[N+]([O-])c1cc(C(F)(F)F)ccc1NCCCN1CCOCC1	.	88	.	.	.
c1ccc(SCCc2ccncc2)cc1	.	.	.	.	.
COc1ccc(CN(CC(=O)NCc2ccc(F)cc2)C(=O)CCC(=O)Nc2nccs2)cc1	.	/	.	.	/
Cc1ccc(-n2ncc3c2CCCC3NC(=O)CCCN2CCCCC2=O)cc1C (stereo not given)	.	/	.	.	/
O=C(CSc1nncc2ccccc12)Nc1cccc(O)c1	.	/	67	.	/
CC(C)(C)n1nnnc1C(c1ccncc1)N1CCCCCC1 (stereo not given)	/	.	/	.	.
O=[N+]([O-])c1cccc(-c2cc3cccc[n+]3cc2-c2cccc([N+](=O)[O-])c2)c1	.	.	.	.	.
SMILES	HSF1 inh	L major viab	HSF-1 act	T cruzi repl	Hsp70 act
CC(C)[C@H](NC(=O)c1nn(Cc2ccccc2)c(=O)c2ccccc12)C(=O)O	.	/	.	.	/
CC(=O)/C(N=Nc1ccc2c(c1)OCCO2)=C(\C)O	.	.	.	.	.
COc1cc(/C=C2\SC(c3ccc(C)cc3)=NC2=O)ccc1O	.	99.7	.	.	.
COc1ccc(OC)c(S(=O)(=O)N2CCC(C(=O)Nc3cccc(C)c3)CC2)c1	.	100	.	.	.
CC(=O)NC(NC(=S)Nc1ccc(S(N)(=O)=O)cc1)C(Cl)(Cl)Cl (stereo not given)	.	/	.	.	/
OCC1(CCCc2ccccc2)CCN(Cc2ccc(F)cc2)CC1	.	91	.	.	.
O=C(/C=C/Nc1ccc(F)cc1)c1cccs1	.	.	65	.	.
COc1ccc(-c2nc(CS(=O)(=O)CC(=O)NC3CCC(C)CC3)c(C)o2)cc1 (stereo not given)	.	/	.	.	/
